Experimental data from ChEMBL document CHEMBL1121599, “Synthesis and analgesic activity of some 5-(4-hydroxyphenyl)-2-azabicyclo[3.2.1]octanes” (J Med Chem, 1980).

Columns and labels:
Mus musculus [1] = assay: Tested in vivo for the analgesic activity by measuring the inhibition of phenyl-p-quinone- induced writhing (PQW) in mice upon subcutaneous administration; 7.2-21.9; assay type: functional; settings: sc
In short: (§1)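 Compounds were given as racemic hydrobromide salts. The vehicle, also used as the control in both the tail-flick and the phenylquinone writhing tests, was distilled water with a few drops of Tween 80.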

Opioid receptor = Opioid receptor (Rattus norvegicus, UniProt P33533+P34975+P33535); assay: Tested for In vitro binding constant for Opioid receptors by measuring the inhibition of stereospecific binding of [3H]naloxone in rat brain homogenates; assay type: tissue-based
Mus musculus [2] = assay: Tested in vivo for the analgesic activity by measuring the delay in response to noxious heat stimuli (D'Amour-Smith tail-flick method) in mice upon subcutaneous administration; assay type: functional; settings: sc; in short: as §1
Mus musculus [3] = assay: Tested in vivo for the analgesic activity by measuring the inhibition of phenyl-p-quinone- induced writhing (PQW) in mice upon subcutaneous administration; 0.20-0.36; assay type: functional; settings: sc; in short: as §1
Mus musculus [4] = assay: Tested in vivo for the analgesic activity by measuring the inhibition of phenyl-p-quinone- induced writhing (PQW) in mice upon subcutaneous administration; 3.2-4.4; assay type: functional; settings: sc; in short: as §1
Mus musculus [5] = assay: Tested in vivo for the analgesic activity by measuring the inhibition of phenyl-p-quinone- induced writhing (PQW) in mice upon subcutaneous administration; 2.6-3.4; assay type: functional; settings: sc; in short: as §1
Mus musculus [6] = assay: Tested in vivo for the analgesic activity by measuring the inhibition of phenyl-p-quinone- induced writhing (PQW) in mice upon subcutaneous administration; 2.2-2.7; assay type: functional; settings: sc; in short: as §1
Mus musculus [7] = assay: Tested in vivo for the analgesic activity by measuring the delay in response to noxious heat stimuli (D'Amour-Smith tail-flick method) in mice upon subcutaneous administration; 7.4-24.4; assay type: functional; settings: sc; in short: as §1
Mus musculus [8] = assay: Tested in vivo for the analgesic activity by measuring the inhibition of phenyl-p-quinone- induced writhing (PQW) in mice upon subcutaneous administration; 2.1-2.9; assay type: functional; settings: sc; in short: as §1
Mus musculus [9] = species: Mus musculus; assay: animal or person; settings: sc

CN1CCC2(c3ccc(O)cc3)CCC1C2 (stereo not drawn)
ED50 (Mus musculus [1]): 10.8 mg/kg
IC50 (Opioid receptor): 7290 nM
ED50 (Mus musculus [2]): > 25 mg/kg

O=C(CCCN1CCC2(c3ccc(O)cc3)CCC1C2)c1ccc(F)cc1 (stereo not drawn)
ED50 (Mus musculus [3]): 0.27 mg/kg
IC50 (Opioid receptor): 268 nM
ED50 (Mus musculus [2]): > 25 mg/kg

CCCN1CCC2(c3ccc(O)cc3)CCC1C2 (stereo not drawn)
ED50 (Mus musculus [4]): 3.7 mg/kg
IC50 (Opioid receptor): 6980 nM
ED50 (Mus musculus [2]): > 25 mg/kg

Oc1ccc(C23CCC(C2)N(CC2CC2)CC3)cc1 (stereo not drawn)
ED50 (Mus musculus [5]): 3 mg/kg
IC50 (Opioid receptor): 2780 nM
ED50 (Mus musculus [2]): > 25 mg/kg

Oc1ccc(C23CCC(C2)N(CCc2ccccc2)CC3)cc1 (stereo not drawn)
ED50 (Mus musculus [6]): 2.5 mg/kg
IC50 (Opioid receptor): 340 nM
ED50 (Mus musculus [2]): > 25 mg/kg

CC(C)=CCN1CC[C@]2(C)c3cc(O)ccc3C[C@H]1[C@H]2C [(+)-PENTAZOCINE]
ED50 (Mus musculus [7]): 14.6 mg/kg
ED50 (Mus musculus [8]): 2.4 mg/kg

CN1CC[C@]23c4c5ccc(O)c4O[C@H]2[C@@H](O)C=C[C@H]3[C@H]1C5 [MORPHINE]
ED50 (Mus musculus [9]): 0.68 mg/kg
